What was measured:
Integrin beta-7 = molecular target: T1, Integrin beta-7 (Homo sapiens, UniProt P13612+P26010); test: Inhibition of alpha4-beta7 interaction to mucosal addressin cell adhesion molecule-1 (MAdCAM-1) was determined; format: functional
T1 sequence (P26010 whole entry): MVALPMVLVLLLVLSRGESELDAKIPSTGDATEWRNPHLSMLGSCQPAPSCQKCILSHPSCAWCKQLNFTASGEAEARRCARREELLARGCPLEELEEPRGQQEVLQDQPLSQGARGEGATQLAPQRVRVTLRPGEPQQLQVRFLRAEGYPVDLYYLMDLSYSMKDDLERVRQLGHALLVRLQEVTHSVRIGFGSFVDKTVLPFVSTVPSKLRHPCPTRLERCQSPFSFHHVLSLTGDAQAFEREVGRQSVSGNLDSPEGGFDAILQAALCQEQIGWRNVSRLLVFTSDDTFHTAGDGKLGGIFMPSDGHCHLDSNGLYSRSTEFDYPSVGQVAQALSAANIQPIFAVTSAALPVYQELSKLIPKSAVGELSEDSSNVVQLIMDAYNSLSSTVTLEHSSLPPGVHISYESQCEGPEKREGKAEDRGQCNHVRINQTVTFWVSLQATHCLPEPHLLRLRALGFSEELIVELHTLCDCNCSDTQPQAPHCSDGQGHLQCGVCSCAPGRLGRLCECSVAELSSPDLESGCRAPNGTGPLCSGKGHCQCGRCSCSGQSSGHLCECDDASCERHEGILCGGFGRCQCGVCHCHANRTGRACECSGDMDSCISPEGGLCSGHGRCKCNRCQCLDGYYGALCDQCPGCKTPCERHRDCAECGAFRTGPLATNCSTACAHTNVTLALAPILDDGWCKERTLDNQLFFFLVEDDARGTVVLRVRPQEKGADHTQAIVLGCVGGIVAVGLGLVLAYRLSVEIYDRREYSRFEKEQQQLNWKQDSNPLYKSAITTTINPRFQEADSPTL
In short: (§1)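 38C13β7 lymphoma cells (α4β7+) labelled with H33342 dye (6 µg/mL), 8 × 10^5 cells/mL in adhesion buffer (Click's RPMI, 1% BSA, 1.0 mM Ca2+/Mg2+). Cells are preincubated with compound 10 min at 37 °C, then adhere 30 min at 37 °C to plates carrying anti-human-IgG-captured MAdCAM-1-IgG from 293T supernatant. Nonadherent cells are removed by inverse centrifugation (50 g, 10 min); readout is fluorimetry; IC50 from curves.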

[1] = In vitro inhibition of 38-beta7 (alpha4-beta7) cell adhesion to mucosal addressin cell adhesion molecule-1.; format: functional; in short: as §1
[2] = molecular target: Integrin alpha-4/beta-1 (Homo sapiens) (UniProt P05556+P13612); test: In vitro inhibition of Jurkat cell (alpha4-beta1) cell adhesion to vascular cell adhesion molecule-1.; format: functional, cell-based
In short: (§2)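 Jurkat cells (α4β1+, α4β7−) are Hoechst H33342-labelled (6 µg/mL), then preincubated with compound 10 min at 37 °C at 8 × 10^5 cells/mL. Adhesion runs 30 min at 37 °C to VCAM-IgG (293T transfectant supernatant) captured on donkey anti-human IgG, in RPMI/1% BSA/1 mM Ca2+, Mg2+. Unbound cells are spun off inverted (50 g, 10 min); adhesion is read by fluorescence; IC50 from curves.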

Integrin beta-1 = Integrin beta-1 (Homo sapiens, UniProt P05556); test: Inhibition of alpha4-beta1 interaction to vascular cell adhesion molecule-1 (VCAM-1) was determined; format: functional; in short: as §2
Chain of Integrin beta-1 (P05556 whole entry): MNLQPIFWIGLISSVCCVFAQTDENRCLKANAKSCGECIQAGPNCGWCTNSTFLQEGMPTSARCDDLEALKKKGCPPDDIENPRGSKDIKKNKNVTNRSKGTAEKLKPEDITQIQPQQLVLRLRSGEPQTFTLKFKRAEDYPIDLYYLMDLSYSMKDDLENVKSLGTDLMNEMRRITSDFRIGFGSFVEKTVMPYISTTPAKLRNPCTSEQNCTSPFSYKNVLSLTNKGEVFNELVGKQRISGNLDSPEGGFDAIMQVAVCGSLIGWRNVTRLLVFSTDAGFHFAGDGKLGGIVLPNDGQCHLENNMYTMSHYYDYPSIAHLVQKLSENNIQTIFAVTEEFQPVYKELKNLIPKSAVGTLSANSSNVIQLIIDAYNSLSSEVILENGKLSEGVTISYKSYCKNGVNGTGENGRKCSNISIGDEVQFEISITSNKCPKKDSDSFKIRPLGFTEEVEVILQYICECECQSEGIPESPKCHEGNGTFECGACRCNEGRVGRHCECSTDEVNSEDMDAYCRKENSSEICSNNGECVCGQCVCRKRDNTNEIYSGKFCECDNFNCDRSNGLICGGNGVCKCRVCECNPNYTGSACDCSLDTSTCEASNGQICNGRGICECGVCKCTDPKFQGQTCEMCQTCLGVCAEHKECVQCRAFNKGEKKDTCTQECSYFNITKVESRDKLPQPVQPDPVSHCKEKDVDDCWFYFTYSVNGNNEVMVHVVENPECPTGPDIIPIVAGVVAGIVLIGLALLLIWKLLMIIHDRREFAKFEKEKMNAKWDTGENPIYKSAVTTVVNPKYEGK

IC50 (Integrin beta-7) [µM] | Adhesion [2] [%] | IC50 (Integrin beta-1) [µM] | Compound | Adhesion [1] [%]
420 | – | – | CO[C@]12CCCC[C@@]1(OC)OC1[C@H](COCC(C)C)O[C@@H](OCC(=O)O)[C@H](OCc3ccccc3)[C@H]1O2 (stereo in doubt; form 2) [listing 1 of 2 here] | 15
– | 98 | – | COC1C(COC(C)C)O[C@@H](OCC(=O)O)[C@H](OCCO)[C@H]1OC (stereo not given in full) | 100
– | 100 | – | COC1C(CC(C)C)O[C@@H](OCC(=O)O)C(OCc2ccccc2)[C@H]1OC (stereo not given in full) | 100
– | 82 | – | CO[C@@]12O[C@@H]3[C@H](OCCO)[C@H](OCC(=O)O)O[C@H](COCC(C)C)[C@H]3O[C@@]1(OC)c1ccccc1-c1ccccc12 | 80
– | 100 | – | COC1C(COCC(C)C)O[C@@H](OCC(=O)O)[C@H](OCCO)[C@H]1OC (stereo not given in full) | 100
– | 81 | – | CO[C@@]12O[C@H]3[C@H](O[C@@]1(OC)c1ccccc1-c1ccccc12)[C@@H](COCC(C)C)OC(OCC(=O)O)[C@H]3OCCO (stereo not given in full) | 76
– | 100 | – | COC1C(CCC(C)C)O[C@@H](OCC(=O)O)C(OCc2ccccc2)[C@H]1OC (stereo not given in full) | 100
– | – | 1440 | CC[C@H](C)[C@@H]1NC(=O)[C@H](CCC(N)=O)NC(=O)[C@@H](N)CSSC[C@@H](C(=O)O)NC(=O)[C@@H]2CCCN2C(=O)[C@H](CO)NC(=O)[C@H](CC(=O)O)NC1=O | –
– | 52 | – | CC[C@H](C)[C@@H]1NC(=O)[C@@H](CCC(N)=O)NC(=O)[C@H](N)CSSC[C@H](C(=O)O)NC(=O)[C@H]2CCCN2C(=O)[C@H](CO)NC(=O)[C@@H](CC(=O)O)NC1=O | –
280 | 10 | – | CC(C)C[C@H](NC(=O)c1cc2ccccc2cn1)C(=O)N[C@@H](CC(=O)O)C(=O)N[C@H](C(N)=O)[C@@H](C)O | 10
– | 89 | – | CO[C@]12CCCC[C@@]1(OC)OC1[C@H](COCC(C)C)O[C@@H](OCC(=O)O)[C@H](OCc3ccccc3)[C@H]1O2 (stereo in doubt; form 1) [listing 1 of 2 here] | –
– | 100 | – | COC1C(COCC(C)C)O[C@@H](OCC(=O)O)[C@H](OCc2ccccc2)[C@H]1OC (stereo not given in full) | 100
– | 100 | – | COC1C(CC(C)C)O[C@@H](OCC(=O)O)[C@H](OCc2ccccc2)[C@H]1OC (stereo not given in full) | 100
– | 86 | – | COC1C(COCC(C)C)O[C@@H](OCC(=O)O)C(OCc2ccccc2)[C@H]1OC (stereo not given in full) | 100
– | 77 | – | CO[C@]12CCCC[C@@]1(OC)OC1[C@H](COCC(C)C)O[C@@H](OCC(=O)O)[C@H](OCc3ccccc3)[C@H]1O2 (stereo in doubt; form 2) [listing 2 of 2 here] | –
– | 92 | – | COC1C(COC(C)C)O[C@@H](OCC(=O)O)[C@H](OCc2ccccc2)[C@H]1OC (stereo not given in full) | 100
– | 100 | – | COC1C(COC(C)C)O[C@@H](OCC(=O)O)C(OCCO)[C@H]1OC (stereo not given in full) | 100
– | 100 | – | COC12CCCC[C@]1(OC)O[C@H]1C(O2)C(COC(C)C)O[C@@H](OCC(=O)O)[C@@H]1OCc1ccccc1 (stereo in doubt; form 2) [listing 1 of 2 here] | –
– | 86 | – | COC1C(COC(C)C)O[C@@H](OCC(=O)O)C(OCc2ccccc2)[C@H]1OC (stereo not given in full) | 100
– | 97 | – | COC1C(CCC(C)C)O[C@@H](OCC(=O)O)[C@H](OCc2ccccc2)[C@H]1OC (stereo not given in full) | 100
– | – | – | CO[C@]12CCCC[C@@]1(OC)OC1[C@H](COCC(C)C)O[C@@H](OCC(=O)O)[C@H](OCc3ccccc3)[C@H]1O2 (stereo in doubt; form 1) [listing 2 of 2 here] | 90
– | – | – | COC12CCCC[C@]1(OC)O[C@H]1C(O2)C(COC(C)C)O[C@@H](OCC(=O)O)[C@@H]1OCc1ccccc1 (stereo in doubt; form 2) [listing 2 of 2 here] | 76
– | 100 | – | COC12CCCC[C@]1(OC)O[C@H]1C(O2)C(COC(C)C)O[C@@H](OCC(=O)O)[C@@H]1OCc1ccccc1 (stereo in doubt; form 1) [listing 1 of 2 here] | –
– | – | – | COC12CCCC[C@]1(OC)O[C@H]1C(O2)C(COC(C)C)O[C@@H](OCC(=O)O)[C@@H]1OCc1ccccc1 (stereo in doubt; form 1) [listing 2 of 2 here] | 100
